Tested on: NCI-H23
Assay: Growth inhibition of human NCI-H23 cells at 10 uM after 48 hrs by sulforhodamine B assay
Assay type: functional
Conditions: NCI-H23, 48 h, read-out: GI
Outline: (§1)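 Single-dose screen at 10 µM across the NCI 60 panel. Cells in RPMI 1640 with 5% FBS and 2 mM L-glutamine, plated at 5000–40,000/well and preincubated 24 h at 37 °C, 5% CO2. Drug in DMSO, 48 h exposure. Fixed with TCA, stained with SRB, A515 read. Percent growth is taken relative to untreated control, and inhibition is 100 minus growth.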

Row | Compound | inhibition of growth at 10 µM
1 | O=S(=O)(Nc1cccc2ccccc12)c1ccc2nc(-c3ccccc3)c(-c3ccccc3)nc2c1 | 21.3%

Tested on: PC-3
Assay: Growth inhibition of human PC3 cells at 10 uM after 48 hrs by sulforhodamine B assay
Assay type: functional
Conditions: PC-3, 48 h, read-out: GI
Outline: as §1

Row | Compound | inhibition of growth at 10 µM
2 | O=S(=O)(Nc1cccc2ccccc12)c1ccc2nc(-c3ccccc3)c(-c3ccccc3)nc2c1 | 41.8%

Tested on: OVCAR-3
Assay: Growth inhibition of human OVCAR3 cells at 10 uM after 48 hrs by sulforhodamine B assay
Assay type: functional
Conditions: OVCAR-3, 48 h, read-out: GI
Outline: as §1

Row | Compound | inhibition of growth at 10 µM
3 | O=S(=O)(Nc1cccc2ccccc12)c1ccc2nc(-c3ccccc3)c(-c3ccccc3)nc2c1 | 30.9%

Tested on: Malme-3M
Assay: Growth inhibition of human MALME-3M cells at 10 uM after 48 hrs by sulforhodamine B assay
Assay type: functional
Conditions: read-out: GI
Outline: as §1

Row | Compound | inhibition of growth at 10 µM
4 | O=S(=O)(Nc1cccc2ccccc12)c1ccc2nc(-c3ccccc3)c(-c3ccccc3)nc2c1 | 9.98%

Tested on: not listed separately
Assay: Growth inhibition of human HCC2998 cells at 10 uM after 48 hrs by sulforhodamine B assay
Assay type: functional
Conditions: HCC 2998, 48 h, read-out: GI
Outline: (§2)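 NCI-60 one-dose primary screen at a single 10 µM concentration. Cells in RPMI 1640 with 5% FBS, preincubated 24 h at 37 °C, 5% CO2. Drug exposure 48 h, then TCA fixation, SRB staining and absorbance at 515 nm. Percent growth calculated against time-zero and untreated control wells, then converted to percent growth inhibition.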

Row | Compound | inhibition of growth at 10 µM
5 | O=S(=O)(Nc1cccc2ccccc12)c1ccc2nc(-c3ccccc3)c(-c3ccccc3)nc2c1 | 4.56%

Tested on: KM12
Assay: Growth inhibition of human KM12 cells at 10 uM after 48 hrs by sulforhodamine B assay
Assay type: functional
Conditions: KM12, 48 h, read-out: GI
Outline: as §1

Row | Compound | inhibition of growth at 10 µM
6 | O=S(=O)(Nc1cccc2ccccc12)c1ccc2nc(-c3ccccc3)c(-c3ccccc3)nc2c1 | 29.9%

Tested on: ACHN
Assay: Growth inhibition of human ACHN cells at 10 uM after 48 hrs by sulforhodamine B assay
Assay type: functional
Conditions: read-out: GI
Outline: (§3)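 Single-dose NCI-60 prescreen at 10 µM for 48 h at 37 °C and 5% CO2, using cells grown in RPMI 1640 with 5% FBS and 2 mM glutamine. Protein was measured by SRB after TCA fixation: 10% final for adherent lines, 16% for suspension lines. Absorbance was read at 515 nm. Percent growth inhibition was obtained by subtracting percent growth from 100.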

Row | Compound | inhibition of growth at 10 µM
7 | O=S(=O)(Nc1cccc2ccccc12)c1ccc2nc(-c3ccccc3)c(-c3ccccc3)nc2c1 | 21.9%

Tested on: CCRF-CEM
Assay: Growth inhibition of human CCRF-CEM cells at 10 uM after 48 hrs by sulforhodamine B assay
Assay type: functional
Conditions: read-out: GI
Outline: as §3

Row | Compound | inhibition of growth at 10 µM
8 | O=S(=O)(Nc1cccc2ccccc12)c1ccc2nc(-c3ccccc3)c(-c3ccccc3)nc2c1 | 58.3%

Tested on: NCI-H460
Assay: Growth inhibition of human NCI-H460 cells at 10 uM after 48 hrs by sulforhodamine B assay
Assay type: functional
Conditions: NCI-H460, 48 h, read-out: GI
Outline: as §1

Row | Compound | inhibition of growth at 10 µM
9 | O=S(=O)(Nc1cccc2ccccc12)c1ccc2nc(-c3ccccc3)c(-c3ccccc3)nc2c1 | 23.6%

Tested on: SF-268
Assay: Growth inhibition of human SF268 cells at 10 uM after 48 hrs by sulforhodamine B assay
Assay type: functional
Conditions: SF-268, 48 h, read-out: GI
Outline: as §1

Row | Compound | inhibition of growth at 10 µM
10 | O=S(=O)(Nc1cccc2ccccc12)c1ccc2nc(-c3ccccc3)c(-c3ccccc3)nc2c1 | 2.78%

Tested on: RPMI-8226
Assay: Growth inhibition of human RPMI8226 cells at 10 uM after 48 hrs by sulforhodamine B assay
Assay type: functional
Conditions: RPMI-8226, 48 h, read-out: GI
Outline: as §1

Row | Compound | inhibition of growth at 10 µM
11 | O=S(=O)(Nc1cccc2ccccc12)c1ccc2nc(-c3ccccc3)c(-c3ccccc3)nc2c1 | 44.3%

Tested on: T47D
Assay: Growth inhibition of human T47D cells at 10 uM after 48 hrs by sulforhodamine B assay
Assay type: functional
Conditions: read-out: GI
Outline: as §1

Row | Compound | inhibition of growth at 10 µM
12 | O=S(=O)(Nc1cccc2ccccc12)c1ccc2nc(-c3ccccc3)c(-c3ccccc3)nc2c1 | 49.4%

Tested on: SK-MEL-2
Assay: Growth inhibition of human SK-MEL-2 cells at 10 uM after 48 hrs by sulforhodamine B assay
Assay type: functional
Conditions: SK-MEL-2, 48 h, read-out: GI
Outline: as §1

Row | Compound | inhibition of growth at 10 µM
13 | O=S(=O)(Nc1cccc2ccccc12)c1ccc2nc(-c3ccccc3)c(-c3ccccc3)nc2c1 | 14.9%

Tested on: SF-539
Assay: Growth inhibition of human SF539 cells at 10 uM after 48 hrs by sulforhodamine B assay
Assay type: functional
Conditions: SF-539, 48 h, read-out: GI
Outline: as §1

Row | Compound | inhibition of growth at 10 µM
14 | O=S(=O)(Nc1cccc2ccccc12)c1ccc2nc(-c3ccccc3)c(-c3ccccc3)nc2c1 | 5.57%

Tested on: HT-29
Assay: Growth inhibition of human HT-29 cells at 10 uM after 48 hrs by sulforhodamine B assay
Assay type: functional
Conditions: HT-29, 48 h, read-out: GI
Outline: as §2

Row | Compound | inhibition of growth at 10 µM
15 | O=S(=O)(Nc1cccc2ccccc12)c1ccc2nc(-c3ccccc3)c(-c3ccccc3)nc2c1 | 82.5%

Tested on: OVCAR-5
Assay: Growth inhibition of human OVCAR5 cells at 10 uM after 48 hrs by sulforhodamine B assay
Assay type: functional
Conditions: OVCAR-5, 48 h, read-out: GI
Outline: as §1

Row | Compound | inhibition of growth at 10 µM
16 | O=S(=O)(Nc1cccc2ccccc12)c1ccc2nc(-c3ccccc3)c(-c3ccccc3)nc2c1 | 2.98%

Tested on: UACC-62
Assay: Growth inhibition of human UACC62 cells at 10 uM after 48 hrs by sulforhodamine B assay
Assay type: functional
Conditions: UACC-62, 48 h, read-out: GI
Outline: as §1

Row | Compound | inhibition of growth at 10 µM
17 | O=S(=O)(Nc1cccc2ccccc12)c1ccc2nc(-c3ccccc3)c(-c3ccccc3)nc2c1 | 28.9%

Tested on: SK-MEL-5
Assay: Growth inhibition of human SK-MEL-5 cells at 10 uM after 48 hrs by sulforhodamine B assay
Assay type: functional
Conditions: SK-MEL-5, 48 h, read-out: GI
Outline: as §1

Row | Compound | inhibition of growth at 10 µM
18 | O=S(=O)(Nc1cccc2ccccc12)c1ccc2nc(-c3ccccc3)c(-c3ccccc3)nc2c1 | 48.6%

Tested on: MCF7
Assay: Growth inhibition of human MCF7 cells at 10 uM after 48 hrs by sulforhodamine B assay
Assay type: functional
Conditions: MCF7, 48 h, read-out: GI
Outline: as §1

Row | Compound | inhibition of growth at 10 µM
19 | O=S(=O)(Nc1cccc2ccccc12)c1ccc2nc(-c3ccccc3)c(-c3ccccc3)nc2c1 | 23%

Tested on: A498
Assay: Growth inhibition of human A498 cells at 10 uM after 48 hrs by sulforhodamine B assay
Assay type: functional
Conditions: A498, 48 h, read-out: GI
Outline: as §3

Row | Compound | inhibition of growth at 10 µM
20 | O=S(=O)(Nc1cccc2ccccc12)c1ccc2nc(-c3ccccc3)c(-c3ccccc3)nc2c1 | 31.9%

Tested on: SN12C
Assay: Growth inhibition of human SN12C cells at 10 uM after 48 hrs by sulforhodamine B assay
Assay type: functional
Conditions: read-out: GI
Outline: as §1

Row | Compound | inhibition of growth at 10 µM
21 | O=S(=O)(Nc1cccc2ccccc12)c1ccc2nc(-c3ccccc3)c(-c3ccccc3)nc2c1 | 8.87%

Tested on: CAKI-1
Assay: Growth inhibition of human CAKI-1 cells at 10 uM after 48 hrs by sulforhodamine B assay
Assay type: functional
Conditions: CAKI-1, 48 h, read-out: GI
Outline: as §3

Row | Compound | inhibition of growth at 10 µM
22 | O=S(=O)(Nc1cccc2ccccc12)c1ccc2nc(-c3ccccc3)c(-c3ccccc3)nc2c1 | 3.34%

Tested on: not listed separately
Assay: Growth inhibition of human NCI-ADR-RES cells at 10 uM after 48 hrs by sulforhodamine B assay
Assay type: functional
Conditions: read-out: GI
Outline: as §1

Row | Compound | inhibition of growth at 10 µM
23 | O=S(=O)(Nc1cccc2ccccc12)c1ccc2nc(-c3ccccc3)c(-c3ccccc3)nc2c1 | 22.6%

Tested on: HCT-15
Assay: Growth inhibition of human HCT15 cells at 10 uM after 48 hrs by sulforhodamine B assay
Assay type: functional
Conditions: HCT-15, 48 h, read-out: GI
Outline: as §2

Row | Compound | inhibition of growth at 10 µM
24 | O=S(=O)(Nc1cccc2ccccc12)c1ccc2nc(-c3ccccc3)c(-c3ccccc3)nc2c1 | 34.3%

Tested on: LOX IMVI
Assay: Growth inhibition of human LOXIMVI cells at 10 uM after 48 hrs by sulforhodamine B assay
Assay type: functional
Conditions: read-out: GI
Outline: as §1

Row | Compound | inhibition of growth at 10 µM
25 | O=S(=O)(Nc1cccc2ccccc12)c1ccc2nc(-c3ccccc3)c(-c3ccccc3)nc2c1 | 32.9%

Tested on: UO-31
Assay: Growth inhibition of human UO31 cells at 10 uM after 48 hrs by sulforhodamine B assay
Assay type: functional
Conditions: UO-31, 48 h, read-out: GI
Outline: as §1

Row | Compound | inhibition of growth at 10 µM
26 | O=S(=O)(Nc1cccc2ccccc12)c1ccc2nc(-c3ccccc3)c(-c3ccccc3)nc2c1 | 17.9%

Tested on: SR
Assay: Growth inhibition of human SR cells at 10 uM after 48 hrs by sulforhodamine B assay
Assay type: functional
Conditions: read-out: GI
Outline: as §1

Row | Compound | inhibition of growth at 10 µM
27 | O=S(=O)(Nc1cccc2ccccc12)c1ccc2nc(-c3ccccc3)c(-c3ccccc3)nc2c1 | 81.1%

Reference: ChEMBL document CHEMBL2407075, “Sulphonamido-quinoxalines: search for anticancer agent” (Eur J Med Chem, 2013)
